KCNQ1 inh: inhibitors of human KCNQ1 channel, primary screen, cell-based, thallium flux, high-throughput; B-score at 10 µM; CHO-K1 KCNQ1, FluxOR thallium flux fluorescence; stronger effect = higher value; hit rate 1.3% among 310,000; Potassium voltage-gated channel subfamily KQT member 1 (Homo sapiens), P51787;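 active = compounds whose thallium flux B-score, printed positive for inhibition, exceeds three library SD while starting fluorescence stays within three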;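 also: channel opened by potassium depolarization with thallium stimulus after 20 min compound exposure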
hERG protect: hERG rescue from dofetilide block, primary screen, cell-based, CHO-hERG, FluxOR thallium flux, dofetilide IC70 | Voltage-gated inwardly rectifying potassium channel KCNH2 (Homo sapiens), Q12809 | dofetilide IC70 present | activation (rescue from dofetilide block), less the hit threshold, % at 10 µM | hit rate 0.51% among 310,000 | AID 1511, 2009;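 active = activation above the mean of controls blocked by dofetilide plus 5 SD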;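 also: thallium influx through hERG after potassium depolarization seen as dye fluorescence rise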
Kir21 block: inhibitors of mouse Kir2.1 inward-rectifier potassium channel; Inward rectifier potassium channel 2 (Mus musculus), P35561; HEK293-Kir2.1, FluxOR thallium flux fluorescence; stronger effect = lower value; B-score at 10 µM; hit rate 0.85% among 310,000;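 active = fluorescence ratio B-score at or below minus 3 SD of library scores, with starting-brightness B-score within 2 SD, cut at about -4.2 in these data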;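 also: channel flux triggered by added potassium and thallium sulfate stimulus; B-score of peak minus minimum fluorescence over baseline after thallium stimulus; more negative B-score means stronger Kir2.1 block with less thallium influx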
KCNK9 inh: KCNK9 potassium channel inhibitors, primary screen, HEK293 cells, thallium flux; Potassium channel subfamily K member 9 (Homo sapiens), Q9NPC2; FluxOR thallium flux fluorescence; stronger effect = lower value; B-score at 10 µM; hit rate 1.2% among 310,000;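 active = ratio B-score over 3 SD below the library mean, with starting fluorescence within 5 SD of its mean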;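 also: negative B-score means less thallium flux so channel inhibition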
Target sequence (Q9NPC2 whole entry, looked up): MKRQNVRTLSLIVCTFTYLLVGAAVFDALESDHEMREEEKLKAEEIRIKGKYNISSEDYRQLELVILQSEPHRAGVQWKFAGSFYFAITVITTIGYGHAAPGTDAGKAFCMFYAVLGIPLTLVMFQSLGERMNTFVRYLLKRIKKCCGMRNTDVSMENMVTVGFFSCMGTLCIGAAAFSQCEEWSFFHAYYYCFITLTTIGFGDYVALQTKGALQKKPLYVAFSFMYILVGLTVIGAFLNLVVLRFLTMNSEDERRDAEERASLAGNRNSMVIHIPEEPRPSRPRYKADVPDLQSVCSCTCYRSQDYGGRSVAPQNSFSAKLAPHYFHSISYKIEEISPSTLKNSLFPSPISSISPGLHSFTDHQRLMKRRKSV
KCNQ1 act: potentiators or activators of KCNQ1 channel, primary screen, cell-based, thallium flux, high-throughput. Potassium voltage-gated channel subfamily KQT member 1 (Homo sapiens), P51787. CHO-K1 KCNQ1, thallium flux FluxOR fluorescence; stronger effect = higher value. B-score at 10 µM. hit rate 0.35% among 310,000;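 active = fluorescence ratio B-score, a plate-corrected score, at least three library SD, with initial intensity B-score within 5 SD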
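assay system = CHO-K1 cells stably expressing KCNQ1 | medium = assay buffer, equal DMSO in all wells | timing = 37 °C overnight plating, 90-min dark dye load, 20-min compound pretreatment | measured by = kinetic FluxOR thallium fluorescence, 10-s 1-Hz baseline, 110-s post-stimulus read | measure = fluorescence change relative to baseline, converted to B score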
KCNK3 block: human KCNK3 channel inhibitors, primary screen, CHO cells, FluxOR thallium flux, B-score; B-score at 10 µM; hit rate 0.84% among 340,000; FluxOR fluorescence; stronger effect = lower value; Potassium channel subfamily K member 3 (Homo sapiens), O14649;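 active = B-score under library mean minus 4 SD, starting fluorescence ratio at most library mean plus 5 SD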;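 also: more negative B-score means stronger inhibition of thallium flux through KCNK3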
* hit, by the source's call; i = inactive; . = no result shown. A selection: hits, their analogues and other compounds. The true share with any hit is near 3.7%.

SMILES	KCNQ1 inh	hERG protect	Kir21 block	KCNK9 inh	KCNQ1 act	KCNK3 block
CC(=O)c1ccccc1NC(=O)COC(=O)/C=C/c1ccc(OC(F)F)cc1	i	-12	-1.5	i	i	i
CC(=O)c1ccc(NC(=O)c2ccc(NC(=O)c3ccco3)cc2)cc1	i	-5	0.04	i	i	i
COc1cn(-c2ccccc2)nc1C(=O)Nc1ccc(C)cc1	i	-11	-0.12	i	i	i
O=[N+]([O-])c1ccc(Sc2nccn2Cc2ccccc2)cc1	i	-15	-5*	i	i	i
Fc1ccc(NC(=S)NCCc2ccc(Cl)cc2)cc1	i	-22	-4.4*	i	i	i
C=CCn1c(C)cc(-c2csc(NCC)n2)c1C	6*	-12	-0.3	i	i	i
COCCn1c(=N)c(C(=O)NCc2ccco2)cc2c(=O)n3cc(C)ccc3nc21	i	-23	-1.3	i	i	i
Cc1ccc(NC(=O)c2oc3ccccc3c2COC(C)C)cc1S(=O)(=O)N1CCOCC1	.	.	.	.	.	-9.4*
CCCc1cc(=O)n2[nH]cc(-c3ccc(Cl)cc3)c2n1	i	3	-0.18	i	10*	i
COc1cc(C(=O)NCC(c2cccs2)N2CCOCC2)c([N+](=O)[O-])cc1OC (configuration not stated)	i	-14	0.07	i	i	i
CCC(C)n1cnc2c(c1=O)c1nc3ccccc3nc1n2Cc1ccc2c(c1)OCO2 (configuration not stated)	7*	-9	-0.46	-7.2*	i	.
O=C(NC(=S)Nc1ccc(N2CCCCC2)c(Cl)c1)c1cccs1	i	13*	-0.81	i	65*	i
Cc1ccc(NC(=O)c2cccs2)cc1NC(=O)c1ccccc1Cl	i	-4	0.54	i	i	i
O=C(Cn1cnc([N+](=O)[O-])c1)Nc1cc(Oc2ccc(Cl)cc2Cl)cc([N+](=O)[O-])c1	8*	-8	0.32	i	i	i
CN(C)c1cccc(C(=O)OCC(=O)Nc2ccccc2-c2ccccc2)c1	i	-1	1.8	i	i	i
Cc1n[nH]c(C)c1CCC(=O)N/N=C/c1cccs1	i	-8	-0.96	i	i	i
CCn1c(CSc2nnc(-c3ccoc3C)n2C)nc2cc(S(=O)(=O)N(C)C)ccc21	i	32*	0.11	i	i	i
CCOC(=O)Cn1nc(C)c(NC(=O)COc2ccc([N+](=O)[O-])c(C)c2)c1C	i	-3	0.01	i	i	i
CCOC(=O)c1c(-c2ccc(C)o2)csc1NC(=O)CSc1ncn[nH]1	i	-12	-2.2	i	i	i
O=C(CSc1nnc(-c2ccncc2)n1Cc1ccco1)Nc1ccccc1F	i	-6	-1.6	-6.9*	i	i
CN(C)CCn1c(=N)n(CC(O)c2ccc(Cl)c(Cl)c2)c2ccccc21 (configuration not stated)	i	-17	-6.9*	i	i	i
CCN1C(=O)[C@H]2[C@@H](c3ccc(C)cc3)N3C(=O)N(c4ccc(C(F)(F)F)cc4)C(=O)[C@@]3(CC(C)C)[C@H]2C1=O	i	-7	-1.3	-7.6*	i	i
COc1cc(OC)cc(C(=O)NNC(=O)c2ccc(S(=O)(=O)N3CC(C)OC(C)C3)cc2)c1 (configuration not stated)	i	-9	0.04	i	i	i
CCc1noc(C)c1C(=O)Nc1nc2c(C)cc(C)cc2s1	i	-17	0.44	i	i	i
Cc1ccc(S(=O)(=O)N2CCSC2c2ccco2)cc1 (configuration not stated)	i	-10	-4.3*	i	i	i
Cc1ccc(C(C)C)c(OCC(=O)NCC(c2cccs2)N2CCOCC2)c1 (configuration not stated)	i	-15	-6.2*	i	i	i
